Reference: article PMC3608840 (Journal of biomolecular screening, 2012)

What was measured:
hPAP [1] = biological target: T1, hPAP (Homo sapiens, UniProt P15309); test: Fluorogenic; type: biochemical
T1 sequence (P15309 33-386): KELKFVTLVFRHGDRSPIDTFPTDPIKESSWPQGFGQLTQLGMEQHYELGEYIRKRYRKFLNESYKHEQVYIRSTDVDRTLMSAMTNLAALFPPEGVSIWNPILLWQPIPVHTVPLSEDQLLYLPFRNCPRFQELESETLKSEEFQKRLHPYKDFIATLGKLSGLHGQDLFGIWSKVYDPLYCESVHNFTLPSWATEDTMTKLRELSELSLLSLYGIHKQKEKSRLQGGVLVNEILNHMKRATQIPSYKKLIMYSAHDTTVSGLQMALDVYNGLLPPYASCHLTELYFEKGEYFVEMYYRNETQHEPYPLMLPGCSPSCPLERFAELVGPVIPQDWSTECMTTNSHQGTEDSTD

hPAP [2] = biological target: T1, hPAP; test: 5′-AMP hydrolysis; type: biochemical
mPAP [3] = biological target: T2, mPAP (Mus musculus, UniProt Q8CE08); test: Fluorogenic; type: biochemical
T2 sequence (Q8CE08 32-381): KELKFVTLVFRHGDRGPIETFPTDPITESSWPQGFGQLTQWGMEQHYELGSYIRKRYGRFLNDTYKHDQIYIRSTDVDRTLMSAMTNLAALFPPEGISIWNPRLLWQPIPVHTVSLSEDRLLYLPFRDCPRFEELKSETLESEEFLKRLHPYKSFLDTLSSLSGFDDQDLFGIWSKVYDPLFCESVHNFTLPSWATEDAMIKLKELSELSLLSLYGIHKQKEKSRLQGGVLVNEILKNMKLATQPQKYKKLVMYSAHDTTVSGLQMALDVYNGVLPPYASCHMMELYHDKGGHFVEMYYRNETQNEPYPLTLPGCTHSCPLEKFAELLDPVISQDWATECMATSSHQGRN

mPAP [4] = biological target: T2, mPAP; test: 5′-AMP hydrolysis; type: biochemical; settings: for Normalized inhibition of mPAP, 5′-AMP hydrolysis (in words): compound at 100 μM
ALP [5] = test: Fluorogenic; type: biochemical, bovine; settings: for ALP Fluorogenic Assay IC50: DiFMUP substrate, pH 8.0
Method in brief: (§1)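 Bovine ALP (5 pM final; 50 mM Tris-HCl pH 8.0) or potato acid phosphatase (1.5 nM final; 50 mM sodium acetate pH 5.3), each buffer with 0.01% Tween-20, or human PTP-1B. 12-point in-plate compound series, 15 min room-temperature preincubation with enzyme, then 100 μM DiFMUP final. Fluorescence (ex 340/em 450 nm) read each min for 3 min. Change normalized to enzyme and no-enzyme controls, sigmoidal dose-response fit.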

ALP [6] = test: 5′-AMP hydrolysis; type: biochemical, bovine; settings: for ALP 5′-AMP Hydrolysis IC50: 100 μM AMP
pAP = test: Fluorogenic; type: biochemical, potato
Method in brief: as §1

transmembrane PAP = test: Cell-based calcium mobilization assay of AMP hydrolysis by transmembrane PAP; settings: HEK293 cells expressing hA2B + Gαq-s5 + transmembrane PAP, 1 mM AMP
PTP = biological target: T3, PTP (Homo sapiens, UniProt P18031); test: Fluorogenic assay, Protein Tyrosine Phosphatase-1B; type: biochemical; settings: data not shown
T3 sequence (P18031 1-435): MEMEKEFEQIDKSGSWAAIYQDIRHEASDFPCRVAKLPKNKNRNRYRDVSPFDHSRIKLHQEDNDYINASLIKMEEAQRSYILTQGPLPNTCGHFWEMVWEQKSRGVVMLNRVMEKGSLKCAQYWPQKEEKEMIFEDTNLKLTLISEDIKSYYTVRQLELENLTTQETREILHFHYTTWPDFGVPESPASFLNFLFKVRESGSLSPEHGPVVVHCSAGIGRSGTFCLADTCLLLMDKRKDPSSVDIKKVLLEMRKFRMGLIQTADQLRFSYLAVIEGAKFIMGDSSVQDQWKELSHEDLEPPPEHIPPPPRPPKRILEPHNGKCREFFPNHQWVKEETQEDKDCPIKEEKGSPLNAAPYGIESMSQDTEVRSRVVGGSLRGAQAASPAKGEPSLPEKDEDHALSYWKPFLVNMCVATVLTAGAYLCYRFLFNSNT
Method in brief: as §1

A2B adenosine receptor = biological target: T4, A2B adenosine receptor (Homo sapiens, UniProt P29275); test: A2B receptor activation by adenosine in calcium mobilization assay; type: cell-based; settings: BABPA 5 μM, pCPT-cAMP 100 μM; 1 mM adenosine as ligand
T4 sequence (P29275 1-332): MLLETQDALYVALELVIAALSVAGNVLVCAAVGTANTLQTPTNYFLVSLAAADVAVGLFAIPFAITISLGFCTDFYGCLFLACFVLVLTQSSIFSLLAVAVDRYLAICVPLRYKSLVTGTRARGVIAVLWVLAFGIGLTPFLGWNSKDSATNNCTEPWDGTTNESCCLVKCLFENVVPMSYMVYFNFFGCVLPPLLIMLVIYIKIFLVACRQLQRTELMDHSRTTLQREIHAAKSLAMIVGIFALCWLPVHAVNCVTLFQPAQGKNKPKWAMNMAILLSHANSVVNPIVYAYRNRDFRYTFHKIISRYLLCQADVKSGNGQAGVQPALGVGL

[7] = tested on: equilibrative nucleoside transporter 1 (ENT1); settings: cited from earlier work
HEK293 cells = test: Cell killing in the cell-based calcium mobilization assay
[8] = read-out: hPAP Fluorogenic Assay IC50, DiFMUP substrate, pH 7.0
[9] = read-out: hPAP 5′-AMP Hydrolysis IC50, 400 μM AMP, pH 7.0

Nc1ncnc2c1nc(Sc1ccc(Cl)cc1)n2C1OC2COP(=O)(O)O[C@H]2C1O (stereo in doubt) [compound 21, 8-(4-Chlorophenylthio)-cAMP sodium]
IC50 (hPAP [1]; [8]): 39.8 µM
IC50 (hPAP [2]; [9]): 5.66 µM
IC50 (mPAP [3]; read-out: mPAP Fluorogenic Assay IC50, DiFMUP substrate, pH 7.0): 35.5 µM
IC50 (mPAP [4]; read-out: mPAP 5′-AMP Hydrolysis IC50, 1 mM AMP, pH 7.0): 20.2 µM
Inhibition of ALP, fluorogenic substrate (in words) (ALP [5]): Neither pCPT-cAMP nor pCPT-cGMP inhibited
ALP Fluorogenic Assay IC50 (ALP [5]): Inactive
ALP 5′-AMP Hydrolysis IC50 (ALP [6]): Inactive
Inhibition of pAP, fluorogenic substrate (in words) (pAP): Neither pCPT-cAMP nor pCPT-cGMP inhibited
pAP Fluorogenic Assay IC50 (pAP; DiFMUP substrate, pH 5.3): Inactive
Inhibition of hydrolysis of AMP to adenosine by transmembrane PAP (in words) (transmembrane PAP): dose-dependently inhibited
Inhibition of PTP, fluorogenic substrate (in words) (PTP): Neither pCPT-cAMP nor pCPT-cGMP inhibited
Block of A2B receptor activation by adenosine (in words) (A2B adenosine receptor): did not block
Block of ENT1 (in words) [7]: blocked

CCCOc1ccc2ccccc2c1/C=C/c1nc(O)c([N+](=O)[O-])c(=O)[nH]1 [Compound 49, 6-hydroxy-5-nitro-2-[(E)-2-(2-propoxy-naphthalen-1-yl)-vinyl]-3H-pyrimidin-4-one]
IC50 (hPAP [2]): 2.9 µM
IC50 (mPAP [4]): 42.9 µM
Inhibition of ALP, 5′-AMP hydrolysis (in words) (ALP [6]; compound at 100 μM): did not inhibit

O=C([O-])[C@H](O)[C@@H](O)C(=O)[O-].[Na+].[Na+] [L-(+)-tartrate]
Inhibition of hPAP, 5′-AMP hydrolysis (in words) (hPAP [2]; 10 mM): inhibited
Inhibition of mPAP, 5′-AMP hydrolysis (in words) (mPAP [4]; 10 mM): inhibited
Inhibition of ALP, 5′-AMP hydrolysis (in words) (ALP [6]; 10 mM): did not inhibit

O=C(O)c1nn(Cc2ccc(Cl)cc2Cl)c2ccccc12 [compound 9, Lonidamine]
IC50 (hPAP [1]): 50.1 µM
IC50 (hPAP [2]): 15.5 µM
mPAP Fluorogenic Assay IC50 (mPAP [3]; DiFMUP substrate, pH 7.0): Inactive
IC50 (mPAP [4]): 31.1 µM
ALP Fluorogenic Assay IC50 (ALP [5]): Inactive
ALP 5′-AMP Hydrolysis IC50 (ALP [6]): Inactive
pAP Fluorogenic Assay IC50 (pAP; DiFMUP substrate, pH 5.3): Inactive
Cell killing (in words) (HEK293 cells): killed the cells

COc1ccc2c(c1)c(CC(=O)O)c(C)n2Cc1ccc(Cl)cc1 [compound 17, 1-(4-Chlorobenzyl)-5-methoxy-2-methylindole-3-acetic acid]
IC50 (hPAP [1]; [8]): 39.8 µM
IC50 (hPAP [2]; [9]): 46.3 µM
mPAP Fluorogenic Assay IC50 (mPAP [3]; DiFMUP substrate, pH 7.0): Inactive
mPAP 5′-AMP Hydrolysis IC50 (mPAP [4]; 1 mM AMP, pH 7.0): Inactive
Normalized inhibition of mPAP, 5′-AMP hydrolysis (in words) (mPAP [4]): did not inhibit
ALP Fluorogenic Assay IC50 (ALP [5]): Inactive
ALP 5′-AMP Hydrolysis IC50 (ALP [6]): Inactive
pAP Fluorogenic Assay IC50 (pAP; DiFMUP substrate, pH 5.3): Inactive

Clc1ccc(C(c2ccc(Cl)cc2)n2cc[n+](CC(OCc3ccc(Cl)cc3Cl)c3ccc(Cl)cc3Cl)c2)cc1 (stereo not shown) [compound 29, Calmidazolium chloride]
IC50 (hPAP [1]): 44.7 µM
IC50 (hPAP [2]): 1.48 µM
IC50 (mPAP [3]): 39.8 µM
IC50 (mPAP [4]): 11.6 µM
ALP Fluorogenic Assay IC50 (ALP [5]): Inactive
ALP 5′-AMP Hydrolysis IC50 (ALP [6]): Inactive
pAP Fluorogenic Assay IC50 (pAP; DiFMUP substrate, pH 5.3): Inactive
Cell killing (in words) (HEK293 cells): killed the cells

O=c1c(O)c(-c2ccc(O)c(O)c2)oc2cc(O)cc(O)c12 [compound 70, Quercetin]
IC50 (hPAP [1]): 31.6 µM
hPAP 5′-AMP Hydrolysis IC50 (hPAP [2]; 400 μM AMP, pH 7.0): Inactive
mPAP Fluorogenic Assay IC50 (mPAP [3]; DiFMUP substrate, pH 7.0): Inactive
mPAP 5′-AMP Hydrolysis IC50 (mPAP [4]; 1 mM AMP, pH 7.0): Inactive
Normalized inhibition of mPAP, 5′-AMP hydrolysis (in words) (mPAP [4]): did not inhibit
ALP Fluorogenic Assay IC50 (ALP [5]): Inactive
ALP 5′-AMP Hydrolysis IC50 (ALP [6]): Inactive
pAP Fluorogenic Assay IC50 (pAP; DiFMUP substrate, pH 5.3): Inactive

CCn1cc(C(=O)O)c(=O)c2ccc(C)nc21 [compound 77, Nalidixic acid sodium]
IC50 (hPAP [1]): 28.2 µM
IC50 (hPAP [2]): 20.5 µM
IC50 (mPAP [3]): 2.8 µM
IC50 (mPAP [4]): 20.6 µM
ALP Fluorogenic Assay IC50 (ALP [5]): Inactive
ALP 5′-AMP Hydrolysis IC50 (ALP [6]): Inactive
pAP Fluorogenic Assay IC50 (pAP; DiFMUP substrate, pH 5.3): Inactive

CCCCCCC(C)(C)c1ccc([C@@H]2C[C@H](O)CC[C@H]2CCCO)c(O)c1 [compound 96, CP-55940]
IC50 (hPAP [1]): 31.6 µM
hPAP 5′-AMP Hydrolysis IC50 (hPAP [2]; 400 μM AMP, pH 7.0): Inactive
IC50 (mPAP [3]): 15.8 µM
mPAP 5′-AMP Hydrolysis IC50 (mPAP [4]; 1 mM AMP, pH 7.0): Inactive
Normalized inhibition of mPAP, 5′-AMP hydrolysis (in words) (mPAP [4]): did not inhibit
ALP Fluorogenic Assay IC50 (ALP [5]): Inactive
ALP 5′-AMP Hydrolysis IC50 (ALP [6]): Inactive
IC50 (pAP; read-out: pAP Fluorogenic Assay IC50, DiFMUP substrate, pH 5.3): 39.8 µM

O=c1c(O)c(-c2cc(O)c(O)c(O)c2)oc2cc(O)cc(O)c12 [compound 97, Myricetin]
IC50 (hPAP [1]): 44.7 µM
IC50 (hPAP [2]): 26.5 µM
ALP Fluorogenic Assay IC50 (ALP [5]): Inactive
ALP 5′-AMP Hydrolysis IC50 (ALP [6]): Inactive
pAP Fluorogenic Assay IC50 (pAP; DiFMUP substrate, pH 5.3): Inactive

Nc1nc2c(nc(Sc3ccc(Cl)cc3)n2[C@@H]2O[C@@H]3COP(=O)(O)O[C@H]3[C@H]2O)c(=O)[nH]1 [pCPT-cGMP, 8-(4-chlorophenylthio) cGMP]
IC50 (hPAP [1]; read-out: IC50 human secretory PAP, fluorogenic substrate): 31.1 µM
Inhibition of human secretory PAP in vitro using AMP as substrate (in words) (hPAP [2]; pH 7.0): inhibited
IC50 (mPAP [3]; read-out: IC50 mouse secretory PAP, fluorogenic substrate): 49.7 µM
Inhibition of mouse secretory PAP in vitro using AMP as substrate (in words) (mPAP [4]; pH 7.0): inhibited
Inhibition of ALP, fluorogenic substrate (in words) (ALP [5]): Neither pCPT-cAMP nor pCPT-cGMP inhibited
Inhibition of pAP, fluorogenic substrate (in words) (pAP): Neither pCPT-cAMP nor pCPT-cGMP inhibited
Inhibition of hydrolysis of AMP to adenosine by transmembrane PAP (in words) (transmembrane PAP): inhibited
Inhibition of PTP, fluorogenic substrate (in words) (PTP): Neither pCPT-cAMP nor pCPT-cGMP inhibited
